Assays:
[1] = test system: Japanese patients with T2DM; test: Clinical laboratory tests and vital signs, 7-day once-daily dosing; assay type: in vivo, human
In short: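 Randomized, single-blind, placebo-controlled, parallel-group study in Japanese T2DM outpatients (HbA1c 6.9–10.5%, FPG ≥126 mg/dL, stable diet 4 weeks, age 20–74 y). Test compound 0.5, 1, 2.5 or 5 mg or placebo was given orally once daily for 7 days before breakfast. Safety set was all dosed patients. AEs were coded in MedDRA 12.1 and graded mild/moderate/severe, with drug relation judged by the investigator. Labs, vital signs, body weight and ECG were also recorded.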

[2] = test system: Japanese patients with T2DM; test: Sigmoid E max model regression of change in UGE on plasma luseogliflozin AUC; assay type: in vivo, human
SGLT2 = conditions: read-out: 50% inhibitory concentration (IC50); cited from earlier work
SGLT1 = conditions: SGLT2 vs SGLT1; cited from earlier work
healthy Japanese males = conditions: healthy subjects on luseogliflozin; cited from earlier work

Structure (SMILES): CCOc1ccc(Cc2cc([C@@H]3S[C@H](CO)[C@@H](O)[C@H](O)[C@H]3O)c(OC)cc2C)cc1 [Luseogliflozin, (1S)-1,5-anhydro-1-[5-(4-ethoxybenzyl)-2-methoxy-4-methylphenyl]-1-thio-D-glucitol]
- Hematocrit, change from baseline ([1]; 1 mg OD, Day 1): −1.26 ± 0.86%
- SBP, change from baseline ([1]; 1 mg OD, Day 1): 3.5 ± 9.6 mmHg
- Serum calcium, change from baseline ([1]; 1 mg OD, Day 1): -0.19 ± 0.16 mg/dL
- Serum phosphorus, change from baseline ([1]; 1 mg OD, Day 1): 0.57 ± 0.32 mg/dL
- Urinary NAG, change from baseline ([1]; 1 mg OD, Day 1): −0.33 ± 0.99 U/L
- Urinary calcium, change from baseline ([1]; 1 mg OD, Day 1): 0.00 ± 0.00 g/day
- Urinary phosphorus, change from baseline ([1]; 1 mg OD, Day 1): -0.13 ± 0.10 g/day
- Urinary type IV collagen, change from baseline ([1]; 1 mg OD, Day 1): −0.44 ± 0.61 μg/g creatinine
- Urinary uric acid, change from baseline ([1]; 1 mg OD, Day 1): 0.08 ± 0.07 g/day
- Urinary β2-microglobulin, change from baseline ([1]; 1 mg OD, Day 1): -8.5 ± 31.3 µg/L
- Cystatin C, change from baseline ([1]; 1 mg OD, Day 7): -0.061 ± 0.043 mg/L
- DBP, change from baseline ([1]; 1 mg OD, Day 7): −0.8 ± 6.6 mmHg
- Hematocrit, change from baseline ([1]; 1 mg OD, Day 7): −2.68 ± 0.89%
- SBP, change from baseline ([1]; 1 mg OD, Day 7): −2.4 ± 12.8 mmHg
- Serum calcium, change from baseline ([1]; 1 mg OD, Day 7): -0.41 ± 0.14 mg/dL
- Serum phosphorus, change from baseline ([1]; 1 mg OD, Day 7): 0.20 ± 0.21 mg/dL
- Urinary NAG, change from baseline ([1]; 1 mg OD, Day 7): 0.73 ± 0.80 U/L
- Urinary calcium, change from baseline ([1]; 1 mg OD, Day 7): 0.00 ± 0.00 g/day
- Urinary phosphorus, change from baseline ([1]; 1 mg OD, Day 7): 0.00 ± 0.13 g/day
- Urinary type IV collagen, change from baseline ([1]; 1 mg OD, Day 7): 0.66 ± 1.22 μg/g creatinine
- Urinary uric acid, change from baseline ([1]; 1 mg OD, Day 7): -0.03 ± 0.20 g/day
- Urinary β2-microglobulin, change from baseline ([1]; 1 mg OD, Day 7): 17.3 ± 54.9 µg/L
- Cystatin C, change from baseline ([1]; 2.5 mg OD, Day 1): 0.016 ± 0.060 mg/L
- DBP, change from baseline ([1]; 2.5 mg OD, Day 1): −4.3 ± 5.6 mmHg
- Hematocrit, change from baseline ([1]; 2.5 mg OD, Day 1): −0.58 ± 1.48%
- SBP, change from baseline ([1]; 2.5 mg OD, Day 1): −5.6 ± 9.5 mmHg
- Serum calcium, change from baseline ([1]; 2.5 mg OD, Day 1): -0.15 ± 0.23 mg/dL
- Serum phosphorus, change from baseline ([1]; 2.5 mg OD, Day 1): 0.68 ± 0.23 mg/dL
- Urinary NAG, change from baseline ([1]; 2.5 mg OD, Day 1): −0.68 ± 1.33 U/L
- Urinary calcium, change from baseline ([1]; 2.5 mg OD, Day 1): -0.01 ± 0.04 g/day
- Urinary phosphorus, change from baseline ([1]; 2.5 mg OD, Day 1): -0.24 ± 0.07 g/day
- Urinary type IV collagen, change from baseline ([1]; 2.5 mg OD, Day 1): −0.05 ± 1.13 μg/g creatinine
- Urinary uric acid, change from baseline ([1]; 2.5 mg OD, Day 1): -0.01 ± 0.04 g/day
- Urinary β2-microglobulin, change from baseline ([1]; 2.5 mg OD, Day 1): -11.0 ± 44.9 µg/L
- Cystatin C, change from baseline ([1]; 2.5 mg OD, Day 7): -0.064 ± 0.054 mg/L
- DBP, change from baseline ([1]; 2.5 mg OD, Day 7): −6.1 ± 5.6 mmHg
- Hematocrit, change from baseline ([1]; 2.5 mg OD, Day 7): −2.89 ± 1.81%
- SBP, change from baseline ([1]; 2.5 mg OD, Day 7): −8.8 ± 10.9 mmHg
- Serum calcium, change from baseline ([1]; 2.5 mg OD, Day 7): -0.40 ± 0.27 mg/dL
- Serum phosphorus, change from baseline ([1]; 2.5 mg OD, Day 7): 0.38 ± 0.29 mg/dL
- Urinary NAG, change from baseline ([1]; 2.5 mg OD, Day 7): −0.08 ± 1.26 U/L
- Urinary calcium, change from baseline ([1]; 2.5 mg OD, Day 7): 0.00 ± 0.05 g/day
- Urinary phosphorus, change from baseline ([1]; 2.5 mg OD, Day 7): -0.03 ± 0.17 g/day
- Urinary type IV collagen, change from baseline ([1]; 2.5 mg OD, Day 7): 0.21 ± 1.85 μg/g creatinine
- Urinary uric acid, change from baseline ([1]; 2.5 mg OD, Day 7): -0.06 ± 0.07 g/day
- Urinary β2-microglobulin, change from baseline ([1]; 2.5 mg OD, Day 7): 5.5 ± 44.0 µg/L
- Cystatin C, change from baseline ([1]; 5 mg OD, Day 1): 0.028 ± 0.042 mg/L
- DBP, change from baseline ([1]; 5 mg OD, Day 1): 0.6 ± 6.0 mmHg
- Hematocrit, change from baseline ([1]; 5 mg OD, Day 1): −0.54 ± 0.85%
- SBP, change from baseline ([1]; 5 mg OD, Day 1): −1.3 ± 12.5 mmHg
- Serum calcium, change from baseline ([1]; 5 mg OD, Day 1): -0.10 ± 0.20 mg/dL
- Serum phosphorus, change from baseline ([1]; 5 mg OD, Day 1): 1.08 ± 0.37 mg/dL
- Urinary NAG, change from baseline ([1]; 5 mg OD, Day 1): −0.81 ± 1.01 U/L
- Urinary calcium, change from baseline ([1]; 5 mg OD, Day 1): -0.01 ± 0.04 g/day
- Urinary phosphorus, change from baseline ([1]; 5 mg OD, Day 1): -0.24 ± 0.11 g/day
- Urinary type IV collagen, change from baseline ([1]; 5 mg OD, Day 1): 0.11 ± 0.97 μg/g creatinine
- Urinary uric acid, change from baseline ([1]; 5 mg OD, Day 1): 0.08 ± 0.12 g/day
- Urinary β2-microglobulin, change from baseline ([1]; 5 mg OD, Day 1): -1.3 ± 13.5 µg/L
- Cystatin C, change from baseline ([1]; 5 mg OD, Day 7): -0.027 ± 0.065 mg/L
- DBP, change from baseline ([1]; 5 mg OD, Day 7): −3.1 ± 6.0 mmHg
- Hematocrit, change from baseline ([1]; 5 mg OD, Day 7): −1.66 ± 1.99%
- SBP, change from baseline ([1]; 5 mg OD, Day 7): −11.3 ± 11.8 mmHg
- Serum calcium, change from baseline ([1]; 5 mg OD, Day 7): -0.16 ± 0.45 mg/dL
- Serum phosphorus, change from baseline ([1]; 5 mg OD, Day 7): 0.42 ± 0.39 mg/dL
- Urinary NAG, change from baseline ([1]; 5 mg OD, Day 7): −0.11 ± 1.18 U/L
- Urinary calcium, change from baseline ([1]; 5 mg OD, Day 7): -0.03 ± 0.05 g/day
- Urinary phosphorus, change from baseline ([1]; 5 mg OD, Day 7): -0.01 ± 0.14 g/day
- Urinary type IV collagen, change from baseline ([1]; 5 mg OD, Day 7): 0.31 ± 1.26 μg/g creatinine
- Urinary uric acid, change from baseline ([1]; 5 mg OD, Day 7): 0.01 ± 0.10 g/day
- Urinary β2-microglobulin, change from baseline ([1]; 5 mg OD, Day 7): 1.4 ± 20.3 µg/L
- UGE as share of the maximal UGE value estimated using the E max model ([2]; 5 mg OD, after 7 days): approximately 85%
- E max (maximum change in UGE), estimate (95% CI) ([2]; values on Day 1 and 7): 119 g/day
- IC50 (SGLT2): 2.26 nM
- IC50 for SGLT2 lower than IC50 for SGLT1 (selectivity) (SGLT1): 1765 fold
- mean UGE (healthy Japanese males): 58.0 g/day
